The subject of one assay is PC-3. Put plainly: Antiproliferative activity against human PC3 cells after 72 hrs by MTT assay. It counts as functional, cell-based. The following applies: PC-3, 72 h. An outline of the steps: (§1)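 A549 (ATCC) and PC3 cells kept in RPMI-1640 with 10% heat-inactivated FBS, 2 mM glutamine and 1 mM sodium pyruvate at 37 °C in humidified 5% CO2. Seeded at about 5000 cells/well and exposed continuously for 72 h to a range of inhibitor concentrations, with MTX as control. Viability read by MTT assay; IC50 reported.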
In general terms: Tetrazolium dyes change colour on reduction, which living cells bring about.

The next assay deals with Carbonic anhydrase 9 (Homo sapiens, UniProt Q16790). Put plainly: Inhibition of human recombinant carbonic anhydrase 9 after 15 mins by stopped flow CO2 hydration assay.
A further assay has as its target Dihydrofolate reductase (Lactobacillus casei, UniProt P00381). As to the kind of experiment: Inhibition of Lactobacillus casei DHFR by spectrophotometric analysis. On the set-up: species or system Lacticaseibacillus casei.
Assay [1] has as its target Dihydrofolate reductase (Lactobacillus casei) (UniProt P00381). Put plainly: Inhibition of Lactobacillus casei DHFR at 0.5 mM by spectrophotometric analysis. The following applies: Lacticaseibacillus casei. In outline:
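L. casei DHFR activity followed spectrophotometrically as the fall in absorbance at 340 nm from NADPH oxidation, with and without inhibitor, at 30 °C. Inhibitor tested at 0.5 mM, the highest concentration used.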

In another assay the test system is A549. Put plainly: Antiproliferative activity against human A549 cells after 72 hrs by MTT assay. It counts as functional, cell-based. The following applies: A549, 72 h. An outline of the steps:
as §1

The values that follow come from ChEMBL document CHEMBL1250432, “Pteridine-sulfonamide conjugates as dual inhibitors of carbonic anhydrases and dihydrofolate reductase with potential antitumor activity” (Bioorg Med Chem, 2010).

SMILES strings stand for the structures. The source made the active and inactive calls. The calls are words filed in the database; no cut-off is given here.

As usually defined, the IC50 is the concentration that inhibits the measured activity by half. Broadly, the Ki is a dissociation constant, usually derived from enzyme kinetics or from competition with a known ligand.

Dihydrofolate reductase, sequence (P00381 whole entry): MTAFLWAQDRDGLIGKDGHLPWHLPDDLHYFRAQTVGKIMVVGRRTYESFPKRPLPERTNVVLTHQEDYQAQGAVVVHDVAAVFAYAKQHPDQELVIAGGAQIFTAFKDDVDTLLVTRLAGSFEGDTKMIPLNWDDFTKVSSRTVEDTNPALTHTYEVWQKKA
Dihydrofolate reductase (Lactobacillus casei), sequence (P00381 whole entry): as above

Regarding `Nc1nc(N)c2nc(CNc3ccc(C(=O)NCCc4ccc(S(=O)(=O)O)cc4)cc3)cnc2n1`, the IC50 in the assay on PC-3 is 500 µM; at Dihydrofolate reductase, 1.3 µM. Moreover, the Ki on Carbonic anhydrase 9 is above 1 µM.

In turn, `Nc1nc(N)c2nc(CNCCc3ccc(S(N)(=O)=O)cc3)cnc2n1` registered a half-inhibitory concentration (IC50) with PC-3 of 300 µM. For the same compound, in assay [1], the inhibition result was “inactive”.

Turning to `CN(Cc1cnc2nc(N)nc(N)c2n1)c1ccc(C(=O)N[C@@H](CCC(=O)O)C(=O)O)cc1` [METHOTREXATE], the figures for the IC50 in the assay on PC-3 and in the assay on A549 were 0.001 µM and 0.005 µM, respectively.

For `Nc1nc(N)c2nc(CNc3ccc(S(=O)(=O)O)cc3)cnc2n1`, the results for the IC50 with PC-3 and against Dihydrofolate reductase were 500 µM and 2 µM, respectively. The Ki at Carbonic anhydrase 9 was above 1 µM.

Regarding `Nc1nc(N)c2nc(CNc3ccc(C(=O)NCCc4ccc(S(N)(=O)=O)cc4)cc3)cnc2n1`, the values for the IC50 in the assay on PC-3, on Dihydrofolate reductase and in the assay with A549 were 400 µM, 20 µM and 2000 µM, respectively. Besides, the Ki at Carbonic anhydrase 9 came out at 0.0025 µM.

`Nc1nc(N)c2nc(CNc3ccc(S(N)(=O)=O)cc3)cnc2n1`: the IC50 with PC-3 turned out to be 550 µM; against Dihydrofolate reductase, 2.5 µM. The Ki on Carbonic anhydrase 9 is 0.0021 µM.

Regarding `CN(Cc1cnc2nc(N)nc(N)c2n1)c1ccc(C(=O)NCCc2ccc(S(N)(=O)=O)cc2)cc1`, the IC50 with PC-3 amounted to 500 µM; against Dihydrofolate reductase, 1.8 µM. Also, the Ki on Carbonic anhydrase 9 amounted to 0.0037 µM.

`Nc1nc(N)c2nc(CNCCc3ccc(S(=O)(=O)O)cc3)cnc2n1` had an IC50 with PC-3 of 460 µM. In addition, the inhibition result in assay [1] was “inactive”. Also, at Carbonic anhydrase 9, the Ki is above 1 µM.
